Shown are actives, neighbours in structure and some others; about 1.4% of the full set was active somewhere.
HDAC3 inhib: HDAC3 deacetylase inhibitors, primary screen, biochemical, fluorescence, cell-free homogeneous; Histone deacetylase 3 (Homo sapiens), O15379; recombinant HDAC3, fluorogenic peptide/trypsin coupled; inhibition, % at 8.3 µM; actives 0.15% (n = 320,000); in the data active = inhibition above about 26%, passing the limit was not always enough
Yeast superoxide: reduction of superoxide in aged yeast, primary screen, HTS; S. cerevisiae aged cells, superoxide DHE fluorescence; stronger effect = lower value; superoxide response (% of plate mean), % at 10 µM; actives 0.18% (n = 330,000);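 active = superoxide response under a set limit, about three screen SD below normal, cut at about 65% in these data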;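 note: yeast aged for seven days with compound at 30 °C before DHE staining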
Efflux pump inh: inhibitors of Candida efflux pumps in yeast, primary screen, S. cerevisiae, Nile Red, multiplex | inhibition, % at 10 µM | AID 485275, 2010 | S. cerevisiae Candida pump triplex | actives 0.44% (n = 330,000);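 active = plate passing quality check with inhibition over a set limit, or well fluorescence over plate mean plus 4 SD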;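 note: Nile Red retained in pooled yeast measured as flow cytometry median fluorescence; higher means more Nile Red kept so more efflux inhibition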
IDE inh: human IDE inhibitors in live cells, primary screen, fluorescence polarization, HEK cells, FAbetaB substrate; inhibition, % at 5.59 µM; FAbetaB cleavage; actives 0.41% (n = 320,000); Insulin-degrading enzyme (Homo sapiens), P14735;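 active = percent inhibition above the average of all tested compounds plus 3 SD, set per screening campaign, cut at about 16% in these data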;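 note: IDE supplied by intact live HEK cells; FP after avidin binding of uncleaved biotin substrate so inhibition keeps polarization high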
Target sequence (P14735 whole entry, looked up): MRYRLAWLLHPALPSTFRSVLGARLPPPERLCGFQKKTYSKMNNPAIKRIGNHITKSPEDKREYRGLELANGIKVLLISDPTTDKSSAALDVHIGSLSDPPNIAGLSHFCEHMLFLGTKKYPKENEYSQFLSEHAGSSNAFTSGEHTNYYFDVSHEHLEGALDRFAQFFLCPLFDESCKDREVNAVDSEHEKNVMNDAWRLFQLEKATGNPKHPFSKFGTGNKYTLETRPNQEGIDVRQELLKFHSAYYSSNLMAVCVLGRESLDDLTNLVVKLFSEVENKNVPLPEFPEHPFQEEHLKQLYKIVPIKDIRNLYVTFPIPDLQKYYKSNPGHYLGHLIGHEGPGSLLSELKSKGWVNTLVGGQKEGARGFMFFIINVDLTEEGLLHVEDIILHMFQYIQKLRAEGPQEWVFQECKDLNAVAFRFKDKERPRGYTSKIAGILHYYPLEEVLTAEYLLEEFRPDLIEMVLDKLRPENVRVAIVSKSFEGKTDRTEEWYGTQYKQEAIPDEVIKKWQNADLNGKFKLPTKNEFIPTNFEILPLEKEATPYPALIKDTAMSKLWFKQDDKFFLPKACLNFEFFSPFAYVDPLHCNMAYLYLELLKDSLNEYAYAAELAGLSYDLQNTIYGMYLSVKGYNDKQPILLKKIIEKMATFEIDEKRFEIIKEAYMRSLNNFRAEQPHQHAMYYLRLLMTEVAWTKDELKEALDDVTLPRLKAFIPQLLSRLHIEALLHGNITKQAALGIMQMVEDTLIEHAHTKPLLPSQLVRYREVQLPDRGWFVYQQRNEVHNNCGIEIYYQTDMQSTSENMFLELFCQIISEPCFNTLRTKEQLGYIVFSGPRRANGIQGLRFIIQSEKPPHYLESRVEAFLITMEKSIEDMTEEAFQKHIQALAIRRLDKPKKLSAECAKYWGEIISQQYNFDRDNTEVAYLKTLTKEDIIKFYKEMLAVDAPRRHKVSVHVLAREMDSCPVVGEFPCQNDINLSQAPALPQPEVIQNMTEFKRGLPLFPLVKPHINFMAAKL
IDE cell activ: human IDE activators in live cells, primary screen, fluorescence polarization, HEK cells, FAbeta-B substrate; Insulin-degrading enzyme (Homo sapiens), P14735; FAbeta-B cleavage; 0% vehicle, 100% cell-free pure enzyme wells; activation, % at 5.96 µM; actives 0.073% (n = 340,000);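 active = activation above the mean of all tested compounds plus 3 SD, set per screening campaign, cut at about 17% in these data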
Tb MetRS inh: T. brucei MetRS inhibitors, primary screen, biochemical, luminescence. methionyl-tRNA synthetase (Trypanosoma brucei brucei). purified T. brucei MetRS, ATP depletion, Kinase-Glo luminescence. inhibition, % at 11.9 µM. actives 0.4% (n = 360,000);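 active = inhibition above a per-plate cutoff of the control wells' mean inhibition plus 3 SD, cut at about 5.5% in these data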
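Assay system: T. brucei methionyl-tRNA synthetase, purified | Medium: HEPES buffer with MgCl2, KCl, DTT, spermine, BSA, pyrophosphatase | Compound: 11.9 µM single point | Incubation: 15 min enzyme-compound preincubation, 2 h reaction, 10 min detection, 25 °C | Measured by: Kinase-Glo luciferase luminescence reporting remaining unconsumed ATP | Measure: % inhibition normalized to control-well medians | Replication: Singlicate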
Tb MetRS conf: T. brucei MetRS inhibitors, confirmation, biochemical, luminescence; T. brucei MetRS enzyme, luminescence (ATP depletion); inhibition, % at 11.9 µM; actives 93% (n = 1,400); shares compounds with Tb MetRS inh; AID 624412, 2012; in the data active = inhibition above about 7%
Jurkat tox: Jurkat T cell cytotoxicity, cytotoxicity control for T. brucei MetRS inhibitor project, luminescence, high throughput; shares compounds with Tb MetRS inh; Jurkat cells viability, ATP luminescence; inhibition, % at 8.3 µM; actives 12% (n = 1,400); AID 624413, 2012; in the data active = inhibition above about 15%
Tb MetRS inh FP: T. brucei MetRS inhibitors, orthogonal assay for T. brucei MetRS inhibitor project, biochemical, fluorescence polarization; inhibition, % at 11.9 µM; purified T. brucei MetRS; shares compounds with Tb MetRS inh; AID 651607, 2012; actives 44% (n = 1,400); in the data active = inhibition above about 17%
A number is an active result; . = inactive; / = no result given.

SMILES | HDAC3 inhib | Yeast superoxide | Efflux pump inh | IDE inh | IDE cell activ | Tb MetRS inh | Tb MetRS conf | Jurkat tox | Tb MetRS inh FP
O=S(=O)(c1ccc(NC(=S)NCc2ccco2)cc1)N1CCCC1 | . | . | . | . | . | . | / | / | /
CCOC(=O)N1CCC2(CC1)C(C#N)=C(N)Oc1c2sc2nc(C)cc(C)c12 | . | . | . | . | . | . | / | / | /
N#C/C(=C\c1cccnc1)c1nc2c(s1)CCCC2 | . | . | . | . | . | . | / | / | /
C=CCNC(=S)Nc1c(N)n(C)c(=O)n(C)c1=O | . | . | . | . | . | . | / | / | /
C(=N\Nc1nc(Nc2ccccc2)nc(N2CCCCC2)n1)/c1ccco1 | . | . | . | . | / | / | / | / | /
CCCN1CN(Cc2ccco2)c2nc3ccccc3n2C1 | . | . | . | . | . | 20.0 | 17.5 | . | .
CCNC(=O)NC(=O)COC(=O)CCCSc1nc2ccccc2[nH]1 | . | . | . | . | . | . | / | / | /
O=C(COC(=O)c1ccc2c(c1)C(=O)N(Cc1ccncc1)C2=O)Nc1cccc2ccccc12 | . | . | . | . | . | . | / | / | /
Cc1[nH]c2ccccc2c1/C=N/Nc1nc2ccccc2[nH]1 | . | . | . | . | / | 8.3 | 29.4 | . | 29.9
Cc1ccc(NC(=O)c2ccc(-n3cncn3)c([N+](=O)[O-])c2)cc1F | . | . | . | . | . | 13.0 | 56.3 | . | 24.8
CCOc1ncccc1C(=O)OCC(=O)c1ccc(Br)s1 | . | . | . | . | . | . | / | / | /
O=C(COc1ccc([N+](=O)[O-])cc1)NCCc1nc2ccccc2[nH]1 | / | . | . | . | / | 6.9 | 12 | . | .
N#C/C(C(=O)NCc1ccccc1)=C1/N=C(NC(=O)c2cccs2)c2ccccc21 | . | . | . | . | . | . | / | / | /
Cc1ccc(O)c(NC(=O)C2CCCN2C(=O)OCc2ccccc2)c1 (stereo unspecified) | . | . | . | . | . | . | / | / | /
COc1ccc(S(=O)(=O)Nc2ccc3c(c2)N(C(C)=O)CCC3)cc1 | . | . | . | . | . | . | / | / | /
O=C(CCC(=O)Nc1ccc(Cl)cc1Cl)NNC(=O)Nc1ccccc1 | . | . | . | . | . | 13 | 26 | . | .
Nc1cc(=O)[nH]c(SCC(=O)Nc2cc(Cl)cc(Cl)c2)n1 | . | . | . | . | . | 29 | 49 | . | 28
OC(c1ccc(Cl)c(Cl)c1)c1ncc(-c2ccc(Cl)cc2)[nH]1 (stereo unspecified) | / | / | / | / | / | 51.4 | 86.0 | . | 66.1
Cc1ccc(-c2n[nH]c(=O)c3ccccc23)cc1S(=O)(=O)NCCO | . | . | . | . | . | . | / | / | /
Cc1cccc(NS(=O)(=O)c2c(C)[nH]c(C)c2C(=O)N2CCCC2)c1 | . | . | . | . | . | 25.5 | 54.6 | . | 19.9
CCc1cc(Cn2nc(-c3ccccc3C)cc2C(=O)O)on1 | . | . | . | . | . | . | / | / | /
Cc1cc2nc(-c3ccc(SCC(=O)Nc4ccc5c(c4)OCCO5)nc3)[nH]c2cc1C | . | . | . | . | . | . | / | / | /
CN[C@@H](CO)C(=O)NC[C@H]1O[C@@H](n2cc(C)c(=O)[nH]c2=O)C[C@@H]1O | / | / | / | / | / | . | / | / | /
O=C(c1cccnc1)N1CCN(c2ccc([N+](=O)[O-])cc2Cl)CC1 | . | . | . | . | . | 5.8 | 16.5 | . | .
O=C(CSc1ccc(-c2nc3ccccc3[nH]2)cn1)Nc1ccc(S(=O)(=O)NC2CC2)cc1 | . | . | . | . | . | 64 | 69 | . | 75
SMILES | HDAC3 inhib | Yeast superoxide | Efflux pump inh | IDE inh | IDE cell activ | Tb MetRS inh | Tb MetRS conf | Jurkat tox | Tb MetRS inh FP
O=C(CC[C@H]1O[C@@H](n2cnc3c(NC(=O)c4ccccc4)ncnc32)[C@H](O)[C@@H]1O)NCC1CCCCC1 | / | / | / | / | / | . | / | / | /
COc1cc(C(=O)COC(=O)c2ccc3c(c2)OCCO3)cc(OC)c1OC | / | / | / | / | / | . | / | / | /
O=C1c2ccccc2C(c2nc3ccccc3[nH]2)N1c1ccccn1 (stereo unspecified) | / | / | / | / | / | 6.9 | 14 | . | .
Cc1sc2ncn(CC(=O)NCCCC(=O)Nc3ccc(C(C)C)cc3)c(=O)c2c1C | . | . | . | . | . | . | / | / | /
OC(c1ccc(Cl)c(F)c1)c1ncc(-c2ccc(Cl)cc2)[nH]1 (stereo unspecified) | / | / | / | / | / | 5.8 | 41.4 | . | .
COc1ccccc1NC(=O)N1CCN(C(=O)c2ccco2)CC1 | . | . | . | . | . | . | / | / | /
COc1ccc(Cc2nnc(NC(=O)Nc3ccccc3)s2)cc1OC | . | . | . | . | . | 7.0 | 21 | . | .
COc1ccc(CNC(=O)COC(=O)CCC2CCCCC2)cc1 | . | . | . | . | . | . | / | / | /
CC(=O)CCn1cnc([N+](=O)[O-])n1 | . | . | . | . | . | . | / | / | /
O=C(COc1nsnc1N1CCOCC1)Nc1ccc(Cl)cc1 | . | . | . | . | . | 11 | 23 | . | .
C=CCn1c(SCC(=O)N2CCCC2=O)nc2sc(CC)cc2c1=O | . | . | . | . | . | . | / | / | /
Cc1cc(C)n(-c2nnc(C)n2/N=C/c2cc(Br)ccc2OCc2ccccc2)n1 | . | . | . | . | . | 6.4 | . | . | .
Nc1ncnc2nc(SCc3ccc(Cl)cc3Cl)[nH]c12 | . | . | . | . | . | 12 | 32 | 15 | .
O=C(O)c1cc(S(=O)(=O)N2CCN(C(=O)c3ccco3)CC2)c(Cl)cc1Cl | . | . | . | . | . | . | / | / | /
C(=N\Nc1nc2ccccc2[nH]1)/c1ccccc1 | . | . | . | . | . | . | / | / | /
O=[N+]([O-])c1ccc(N/N=C/c2c[nH]c3ccccc23)cc1 | . | . | . | . | . | 7.5 | 12.3 | 20.9 | 54.8
O=C(CCCSc1nc2ccccc2[nH]1)NCc1ccccc1Cl | . | . | . | . | . | 10 | 17 | . | .
CCOC(=O)NC(=O)CSc1nc2ccccc2[nH]1 | . | . | . | . | . | . | / | / | /

Screening results: PubChem BioAssay, several laboratories
